Laboratory results: paper PMC2899701 (Lipids, 2009)
Values after ≈ are worked out from the molar mass of the structure shown. Where two headings read alike, the source gives them in different places. Values belong to the molecule of their own block, whether it stands above or below them.

What was measured:
[1] = test system: L. donovani promastigotes; assay type: cell-based, Leishmania donovani (MHOM/ET67/L82 strain); settings: for L. donovani promastigotes EC50: 48 h incubation, fatty acids in DMSO 0.6 to 25 μg/ml; for Therapeutic index IC50/EC50: IC50 murine macrophages / EC50 L. donovani promastigotes; for Effectiveness towards L. donovani (in words): promastigotes; for EC50: 48 h, read-out: L. donovani promastigotes EC50
Summary of the method: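 L. donovani MHOM/ET67/L82 promastigotes propagated in defined medium 199 with 10% heat-inactivated FCS, penicillin (50 U/ml) and streptomycin (50 µg/ml). Cultures given test fatty acids in DMSO over 0.6 to 25 µg/ml for 48 h. Cell population counted by Coulter counter; IC50/EC50 derived from the concentration series.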

[2] = test system: Murine macrophages (RAW 264.7); experiment: Toxicity to murine macrophages; assay type: cell-based; settings: for Murine macrophages IC50: RAW 264.7, 48 h incubation, alamarBlue; for IC50: RAW264.7, 48 h, read-out: Murine macrophages IC50
Summary of the method: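 RAW 264.7 murine macrophages grown at 37 °C in RPMI 1640 with 10% FCS, penicillin (50 U/ml) and streptomycin (50 µg/ml). Cells exposed 48 h to a range of test compound concentrations (0.3 to 100 µg/ml, DMSO vehicle). Viability read with alamarBlue dye per manufacturer's protocol; IC50 derived from concentration series.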

[3] = target: leishmania DNA topoisomerase IB (LdTopIB) (Leishmania donovani, UniProt A0A3Q8IHS4+Q8WQM6); experiment: DNA relaxation assay with recombinant LdTopIB; assay type: biochemical; settings: concentrations as high as 1mM (gel not shown)
[4] = test system: L. donovani promastigotes; settings: at levels of 100 μg/mL; cited from earlier work
[5] = test system: L. donovani promastigotes; settings: cited from earlier work

SMILES: CCCCCCCCCCCCCCCCCCCC(=O)O [Icosanoic (20:0), n-icosanoic acid]
L. donovani promastigotes EC50 [1]: > 25 µg/mL | Effectiveness towards L. donovani (in words) [1]: not effective | Murine macrophages IC50 [2]: 21.93 ± 2.61 µg/mL | Inhibition of the LdTOPIB enzyme (in words) [3]: did not inhibit the enzyme

SMILES: CCCCCCCCCCCCCCCC(=O)O [n-hexadecanoic acids, n-hexadecanoic acid]
Inhibition of the motility of L. donovani promastigotes (in words) [4]: inhibited the motility

SMILES: CCCCCCCCCC(=O)O [n-Decanoic acid]
MIC against L. donovani promastigotes [5]: 1390 µM (≈ 239 µg/mL) | Inhibition of the motility of L. donovani promastigotes (in words) [4]: inhibited the motility

SMILES: CCCCCCCCCCCC(=O)O [n-dodecanoic, n-dodecanoic acid]
Inhibition of the motility of L. donovani promastigotes (in words) [4]: inhibited the motility

SMILES: CCCCCCCC/C=C\CCCCCCCC(=O)O [oleic acid]
MIC against L. donovani promastigotes [5]: 90 µM (≈ 25.4 µg/mL) | Inhibition of the motility of L. donovani promastigotes (in words) [4]: had no effect

SMILES: CCCCCCCCCCCCCCCCCC(=O)O [octadecanoic acid]
MIC against L. donovani promastigotes [5]: 180 µM (≈ 51.2 µg/mL)

Continued, in another order:

L. donovani promastigotes EC50 [1]: 5.67 ± 1.07 µg/mL | L. donovani promastigotes EC50 ([1]; listed as (6Z)-icosenoic acid): 5 to 6 µg/mL
SMILES: CCCCCCCCCCCCC/C=C\CCCCC(=O)O [Compound 6b, (6Z)-Icosenoic acid]
Therapeutic index IC50/EC50 [1]: 4.97 | Murine macrophages IC50 [2]: 28.20 ± 7.54 µg/mL

EC50 ([1]; Leishmania donovani): 1.11 ± 0.28 µg/mL (≈ 3.6 µM)
SMILES: CCCCCCCCCCCCCC#CCCCCC(=O)O [Compound 1b, 6-Icosynoic acid]
Therapeutic index IC50/EC50 [1]: 4.82 | IC50 ([2]; Mus musculus): 5.35 ± 2.14 µg/mL (≈ 17.3 µM)

L. donovani promastigotes EC50 [1]: > 25 µg/mL | Inhibition of the LdTOPIB enzyme (in words) [3]: did not inhibit the enzyme
SMILES: CCCCCCCCCCCCCCCCC(=O)O [Heptadecanoic (17:0), n-heptadecanoic acid]
Effectiveness towards L. donovani (in words) [1]: not effective | Murine macrophages IC50 [2]: 14.18 ± 7.48 µg/mL

L. donovani promastigotes EC50 [1]: > 25 µg/mL
SMILES: CCCCCCCCCC/C=C\CCCCC(=O)O [Compound 6a, (6Z)-Heptadecenoic acid]
Murine macrophages IC50 [2]: 11.86 ± 1.63 µg/mL

EC50 ([1]; Leishmania donovani): 6.67 ± 1.42 µg/mL (≈ 25 µM)
SMILES: CCCCCCCCCCC#CCCCCC(=O)O [Compound 1a, 6-Heptadecynoic acid]
Therapeutic index IC50/EC50 [1]: 0.85 | IC50 ([2]; Mus musculus): 5.66 ± 0.92 µg/mL (≈ 21.2 µM)

IC50 ([1]; Leishmania donovani, read-out: IC50 against L. donovani): 790 nM
SMILES: CCCCCCCCCCCCCCCCOP(=O)([O-])OCC[N+](C)(C)C [miltefosine]
EC50 ([2]; Mus musculus, RAW264.7, read-out: EC50 against murine macrophages): 1950 nM
